Substitutions are numbered along the chain they refer to.
Assays:
WT-P2X1 receptor = target: T1, WT-P2X1 receptor (Homo sapiens, UniProt P51575); assay: Calcium ion influx assay; format: cell-based; settings: read-out: potency; WT-P2X1, Fig. 4B
T1 sequence (P51575 1-399): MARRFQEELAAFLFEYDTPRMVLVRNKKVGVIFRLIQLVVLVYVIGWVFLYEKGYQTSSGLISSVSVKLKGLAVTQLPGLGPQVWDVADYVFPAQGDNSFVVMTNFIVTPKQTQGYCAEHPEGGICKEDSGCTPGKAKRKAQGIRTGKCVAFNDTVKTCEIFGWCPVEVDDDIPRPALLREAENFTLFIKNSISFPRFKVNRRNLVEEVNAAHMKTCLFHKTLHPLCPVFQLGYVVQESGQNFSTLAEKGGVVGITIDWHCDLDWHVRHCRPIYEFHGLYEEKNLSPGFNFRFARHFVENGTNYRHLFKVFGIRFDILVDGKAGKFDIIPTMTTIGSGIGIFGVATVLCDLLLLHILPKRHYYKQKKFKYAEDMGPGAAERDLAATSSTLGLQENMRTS

P2X1 receptor F188L = target: T2, P2X1 receptor F188L (Homo sapiens, UniProt P51575, F188L); assay: Calcium ion influx assay; format: cell-based; settings: maximal α,β-methylene ATP
T2 sequence (P51575 1-399 F188L): T1 sequence (P51575 1-399) with F188L

P2X1 receptor S286A = target: T3, P2X1 receptor S286A (Homo sapiens, UniProt P51575, S286A); assay: Saturation radioligand binding with [3H]-α,β-methylene ATP
T3 sequence (P51575 1-399 S286A): T1 sequence (P51575 1-399) with S286A
Outline: (§1)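 Whole HEK293 Flp-In T-REx cells stably expressing receptor, tetracycline-induced (150 ng/ml, 2 days), 15,000 cells/well, washed in HEPES binding buffer pH 7.4 with Ca2+/Mg2+. Increasing [3H]-α,β-methylene ATP added, 3 h room temperature with gentle agitation; non-specific binding with 10 μM ATP. Ice-cold 0.9% NaCl washes, scintillation counting (CCPM). Specific binding fitted one-site; values above 300 nM termed not defined.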

P2X1 receptor K140A = target: T4, P2X1 receptor K140A (Homo sapiens, UniProt P51575, K140A); assay: as above
T4 sequence (P51575 1-399 K140A): T1 sequence (P51575 1-399) with K140A
Outline: as §1

P2X1 receptor R139A = target: T5, P2X1 receptor R139A (Homo sapiens, UniProt P51575, R139A); assay: as above
T5 sequence (P51575 1-399 R139A): T1 sequence (P51575 1-399) with R139A
Outline: as §1

P2X1 receptor D97A = target: T6, P2X1 receptor D97A (Homo sapiens, UniProt P51575, D97A); assay: as above
T6 sequence (P51575 1-399 D97A): T1 sequence (P51575 1-399) with D97A
Outline: as §1

## Nc1ncnc2c1ncn2[C@@H]1O[C@H](COP(=O)(O)CP(=O)(O)OP(=O)(O)O)[C@@H](O)[C@H]1O [α,β-methylene ATP]
WT-P2X1 receptor
  EC50: 99 nM
P2X1 receptor F188L
  time to achieve 50% decay, times WT-P2X1: approximately 1.5 times
P2X1 receptor S286A
  binding affinity compared to WT-P2X1: comparable to that of WT-P2X1
P2X1 receptor K140A
  binding affinity compared to WT-P2X1: comparable to that of WT-P2X1
P2X1 receptor R139A
  fold decrease in affinity compared to WT-P2X1: 6 fold
P2X1 receptor D97A
  binding affinity compared to WT-P2X1: similar
